Measured values from ChEMBL document CHEMBL2417510, “Stereoselective pharmacodynamic and pharmacokinetic analysis of sec-Butylpropylacetamide (SPD), a new CNS-active derivative of valproic acid with unique activity against status epilepticus” (J Med Chem, 2013).
≈ marks a conversion by molar mass, not a printed value.

How the values were obtained:
[1] = Solubility of the compound in water; assay type: physicochemical
[2] = Solubility of the compound in 5:1:4 solution of propylene glycol, alcohol and water; assay type: physicochemical
Mus musculus [3] = assay: Teratogenicity in SWV/Fnn mouse assessed as fetuses with neural tube defects at 141 mg/kg, ip on day 8.5 of gestation relative to vehicle-treated control; assay type: toxicity, organism-based; parameters: dose 141 mg/kg, route intraperitoneal; details: in vivo
Mus musculus [4] = assay: Teratogenicity in SWV/Fnn mouse assessed as fetuses with neural tube defects at 283 mg/kg, ip on day 8.5 of gestation relative to vehicle-treated control; assay type: toxicity, organism-based; parameters: dose 283 mg/kg, route intraperitoneal; details: in vivo
Mus musculus [5] = assay: Teratogenicity in SWV/Fnn mouse assessed as normal fetuses at 141 mg/kg, ip on day 8.5 of gestation (reference value: 100 %); assay type: toxicity, organism-based; parameters: dose 141 mg/kg, route intraperitoneal; details: in vivo
Mus musculus [6] = assay: Teratogenicity in SWV/Fnn mouse assessed as normal fetuses at 283 mg/kg, ip on day 8.5 of gestation (reference value: 100 %); assay type: toxicity, organism-based; parameters: dose 283 mg/kg, route intraperitoneal; details: in vivo
Mus musculus [7] = assay: Teratogenicity in SWV/Fnn mouse assessed as live fetuses at 141 mg/kg, ip on day 8.5 of gestation (reference value: 93.7 %); assay type: toxicity, organism-based; parameters: dose 141 mg/kg, route intraperitoneal; details: in vivo
Mus musculus [8] = assay: Teratogenicity in SWV/Fnn mouse assessed as live fetuses at 283 mg/kg, ip on day 8.5 of gestation (reference value: 93.7 %); assay type: toxicity, organism-based; parameters: dose 283 mg/kg, route intraperitoneal; details: in vivo
Mus musculus [9] = assay: Teratogenicity in SWV/Fnn mouse assessed as resorption at 141 mg/kg, ip on day 8.5 of gestation (reference value: 6.3 %); assay type: toxicity, organism-based; parameters: dose 141 mg/kg, route intraperitoneal; details: in vivo
Mus musculus [10] = assay: Teratogenicity in SWV/Fnn mouse assessed as resorption at 283 mg/kg, ip on day 8.5 of gestation (reference value: 6.3 %); assay type: toxicity, organism-based; parameters: dose 283 mg/kg, route intraperitoneal; details: in vivo
Hippocampus [11] = assay: Protection against kainic acid-induced spontaneous electrographic seizures in combined medial entorhinal cortex hippocampal brain slices of albino Sprague-Dawley rat assessed as burst duration at 100 uM after 1 week relative to control; assay type: functional
Summary of the method: (§1)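 Rat brain slices showing spontaneous bursting were exposed to 100 μM compound. Burst rate and burst duration were expressed as % of control ± SEM.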

Hippocampus [12] = assay: Protection against kainic acid-induced spontaneous electrographic seizures in combined medial entorhinal cortex hippocampal brain slices of albino Sprague-Dawley rat assessed as burst rate at 100 uM after 1 week relative to control; assay type: functional; summary of the method: as §1
[13] = Neurotoxicity in po dosed albino Sprague-Dawley rat assessed as minimal motor impairment after 0.5 to 1 hr; assay type: toxicity, organism-based; details: in vivo
Summary of the method: (§2)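 Each test was run at the previously determined time to peak effect: 0.25–0.5 h after ip dosing, or 0.5–1 h after oral dosing. Groups of 4–8 animals received various doses until at least two points fell between 0% and 100% protection or minimal toxicity.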

Rattus norvegicus [14] = assay: Anticonvulsant activity in po dosed albino Sprague-Dawley rat assessed as protection against maximal electroshock-induced seizures after 0.5 to 1 hr; assay type: functional; summary of the method: as §2
[15] = Neurotoxicity in ip dosed albino Sprague-Dawley rat assessed as minimal motor impairment after 0.25 to 0.5 hrs; assay type: toxicity, organism-based; details: in vivo; summary of the method: as §2
Rattus norvegicus [16] = assay: Anticonvulsant activity in ip dosed albino Sprague-Dawley rat assessed as protection against pilocarpine-induced behavioral seizures administered 30 mins post seizure measured after 0.25 to 0.5 hrs; assay type: functional
Summary of the method: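 Status epilepticus was induced in rats with lithium–pilocarpine. Compound was given ip 30 min after the first observed stage 3 or greater motor seizure. The read-out was prevention of further convulsive seizures across various doses in groups of 4–8 rats.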

Rattus norvegicus [17] = assay: Anticonvulsant activity in ip dosed albino Sprague-Dawley rat assessed as protection against subcutaneous metrazol-induced seizures after 0.25 to 0.5 hrs; assay type: functional; summary of the method: as §2
Mus musculus [18] = assay: Anticonvulsant activity in ip dosed albino CF1 mouse assessed as protection against 32 mA-current- for 3 secs induced seizures after 0.25 to 0.5 hrs by 6Hz psychomotor seizure test; assay type: functional; summary of the method: as §2
Mus musculus [19] = assay: Anticonvulsant activity in ip dosed albino CF1 mouse assessed as protection against 44 mA-current- for 3 secs induced seizures after 0.25 to 0.5 hrs by 6Hz psychomotor seizure test; assay type: functional; summary of the method: as §2
[20] = Neurotoxicity in ip dosed albino CF1 mouse assessed as minimal motor impairment after 0.25 to 0.5 hrs; assay type: toxicity, organism-based; details: in vivo; summary of the method: as §2
Mus musculus [21] = assay: Anticonvulsant activity in ip dosed albino CF1 mouse assessed as protection against maximal electroshock-induced seizures after 0.25 to 0.5 hrs; assay type: functional; summary of the method: as §2
Mus musculus [22] = assay: Anticonvulsant activity in ip dosed albino CF1 mouse assessed as protection against subcutaneous metrazol-induced seizures after 0.25 to 0.5 hrs; assay type: functional; details: albino CF1, 0.5 h; summary of the method: as §2
[23] = Mean residence time in rat at 60 mg/kg, ip; assay type: ADME, organism-based; parameters: dose 60 mg/kg, route intraperitoneal; details: in vivo
Summary of the method: (§3)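 Naive rats got a single ip dose of 60 mg/kg, formulated in multisol (propylene glycol:alcohol:water for injection, 5:1:4). Plasma concentration–time profiles were followed, and PK parameters (t1/2, CL/F, Vz/F, AUC, Cmax, tmax, MRT) were derived from them.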

[24] = Tmax in rat at 60 mg/kg, ip; assay type: ADME, organism-based; parameters: dose 60 mg/kg, route intraperitoneal; details: in vivo; summary of the method: as §3
[25] = AUC in rat at 60 mg/kg, ip; assay type: ADME, organism-based; parameters: dose 60 mg/kg, route intraperitoneal; details: plasma; summary of the method: as §3
[26] = Cmax in rat at 60 mg/kg, ip; assay type: ADME, organism-based; parameters: dose 60 mg/kg, route intraperitoneal; details: in vivo; summary of the method: as §3
[27] = Apparent volume of distribution […] in rat at 60 mg/kg, ip; assay type: ADME, organism-based; parameters: dose 60 mg/kg, route intraperitoneal; details: in vivo, read-out: Vz/F; summary of the method: as §3
[28] = Apparent clearance in rat at 60 mg/kg, ip; assay type: ADME, organism-based; parameters: dose 60 mg/kg, route intraperitoneal; details: in vivo; summary of the method: as §3
[29] = Terminal half life in rat at 60 mg/kg, ip; assay type: ADME, organism-based; parameters: dose 60 mg/kg, route intraperitoneal; details: in vivo, read-out: beta t1/2 (converted); summary of the method: as §3
Mus musculus [30] = assay: Teratogenicity in SWV/Fnn mouse assessed as resorption at 301 mg/kg, ip on day 8.5 of gestation (reference value: 6.3 %); assay type: toxicity, organism-based; parameters: dose 301 mg/kg, route intraperitoneal; details: in vivo
Mus musculus [31] = assay: Teratogenicity in SWV/Fnn mouse assessed as normal fetuses at 301 mg/kg, ip on day 8.5 of gestation (reference value: 100 %); assay type: toxicity, organism-based; parameters: dose 301 mg/kg, route intraperitoneal; details: in vivo
Mus musculus [32] = assay: Teratogenicity in SWV/Fnn mouse assessed as fetuses with neural tube defects at 181 mg/kg, ip on day 8.5 of gestation relative to vehicle-treated control; assay type: toxicity, organism-based; parameters: dose 181 mg/kg, route intraperitoneal; details: in vivo
Mus musculus [33] = assay: Teratogenicity in SWV/Fnn mouse assessed as normal fetuses at 181 mg/kg, ip on day 8.5 of gestation (reference value: 100 %); assay type: toxicity, organism-based; parameters: dose 181 mg/kg, route intraperitoneal; details: in vivo
Mus musculus [34] = assay: Teratogenicity in SWV/Fnn mouse assessed as live fetuses at 181 mg/kg, ip on day 8.5 of gestation (reference value: 93.7 %); assay type: toxicity, organism-based; parameters: dose 181 mg/kg, route intraperitoneal; details: in vivo
Mus musculus [35] = assay: Teratogenicity in SWV/Fnn mouse assessed as resorption at 181 mg/kg, ip on day 8.5 of gestation (reference value: 6.3 %); assay type: toxicity, organism-based; parameters: dose 181 mg/kg, route intraperitoneal; details: in vivo

SMILES	Activity (Mus musculus [3]) [%]	Activity (Mus musculus [4]) [%]	Activity (Mus musculus [5]) [%]	Activity (Mus musculus [6]) [%]	Activity (Mus musculus [7]) [%]	Activity (Mus musculus [8]) [%]	Activity (Mus musculus [9]) [%]	Activity (Mus musculus [10]) [%]	Activity (Hippocampus [11]) [%]	Activity (Hippocampus [12]) [%]	TD50 [13] [mg/kg]	ED50 (Rattus norvegicus [14]) [mg/kg]	ED50 (Rattus norvegicus [16]) [mg/kg]	ED50 (Mus musculus [18]) [mg/kg]	ED50 (Mus musculus [19]) [mg/kg]	TD50 [20] [mg/kg]	MRT [23] [h]	Tmax [24] [h]	AUC [25] [ng·h/mL]	Cmax [26] [ng/mL]	other results
CCCC(C(N)=O)C(C)CC (racemic)	0	0	93	87	92.5	86.6	7.5	13.4	145	76	131	29	84	27	45	88	1.8	0.75	31300	14100	solubility [1]: 1.5 mg/mL (≈ 9.54 mM); solubility [2]: 27 mg/mL (≈ 172 mM); TD50 [15]: 49 mg/kg; ED50 (Rattus norvegicus [17]): 21 mg/kg; ED50 (Mus musculus [21]): 71 mg/kg; ED50 (Mus musculus [22]): 62 mg/kg; Vd/F [27]: 3 L/kg; CL/F [28]: 30 mL/min/kg; half-life [29]: 1.1 h
CCC[C@@H](C(N)=O)[C@H](C)CC [(2R,3R)-SEC-BUTYLPROPYLACETAMIDE]	0	5.4	100	94.6	92.5	77.1	7.5	22.9	94	77	102	79	98	38	52	94	1.5	0.5	26400	18000	TD50 [15]: 34 mg/kg; ED50 (Rattus norvegicus [17]): 15 mg/kg; ED50 (Mus musculus [21]): 70 mg/kg; ED50 (Mus musculus [22]): 53 mg/kg; Vd/F [27]: 3.6 L/kg; CL/F [28]: 36.7 mL/min/kg; half-life [29]: 1.1 h
CCC[C@@H](C(N)=O)[C@@H](C)CC [(2R,3S)-SEC-BUTYLPROPYLACETAMIDE]	0	0	100	100	91.6	93.5	8.4	6.5	78	97	79	72	135	29	51	67	2.2	1	15200	5300	TD50 [15]: 41 mg/kg; ED50 (Rattus norvegicus [17]): 15 mg/kg; ED50 (Mus musculus [21]): 95 mg/kg; ED50 (Mus musculus [22]): 93 mg/kg; Vd/F [27]: 7.2 L/kg; CL/F [28]: 65 mL/min/kg; half-life [29]: 1.3 h
CCC[C@H](C(N)=O)[C@@H](C)CC	0	0	100	100	94.2	92.5	5.8	7.5	45	109	124	48	94	27	59	126	1.8	0.5	32900	21700	TD50 [15]: 34 mg/kg; ED50 (Rattus norvegicus [17]): 14 mg/kg; ED50 (Mus musculus [21]): 75 mg/kg; ED50 (Mus musculus [22]): 69 mg/kg; Vd/F [27]: 3.9 L/kg; CL/F [28]: 30 mL/min/kg; half-life [29]: 1.5 h
CCCC(CCC)C(=O)[O-].[Na+] [VALPROATE SODIUM]																					Activity (Mus musculus [30]): 13.6%; Activity (Mus musculus [31]): 99%; Activity (Mus musculus [32]): 0%; Activity (Mus musculus [33]): 100%; Activity (Mus musculus [34]): 92.3%; Activity (Mus musculus [35]): 7.7%
CCC[C@H](C(N)=O)[C@H](C)CC [(2S,3R)-SEC-BUTYLPROPYLACETAMIDE]	0	0	100	100	92.6	90.6	7.4	9.4	90	91	105	106	> 130	27	< 100	> 75	1.5	0.5	12600	8000	Vd/F [27]: 6.3 L/kg; CL/F [28]: 76.7 mL/min/kg; half-life [29]: 0.95 h
